Laboratory results taken from the RNAGym collection of RNA variant scans (doi:10.1126/science.aae0568).
This sample holds only a part of the variants without activity.

B1: tRNA (parent)
chain: GUUCCGUUGGCGUAAUGGUAACGCGUCUCCCUCCUAAGGAGAAGACUGCGGGUUCGAGUCCCGUACGGAACG

Variants of: B1
Assay: yeast fitness relative to wild type (ratio to wild type); higher = fitter; tRNA-Arg(CCU), competitive growth, 37 C, YPD
Procedure, shortened: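 The tRNA-Arg(CCU) gene variants were made by chemical synthesis with a 3% per-site mutation rate at 69 sites and inserted at the native genomic locus of Saccharomyces cerevisiae. After pooling, the strains were competed in YPD at 37°C for 24 hours in six parallel replicates. Gene amplicons from the start population and each end population were read by 100-nucleotide paired-end sequencing, and Darwinian fitness relative to wild type was taken from genotype frequency changes. Genotypes needed ≥ 100 starting reads, and estimates < 0.5 were set to 0.5.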
For GUUGGGUUGGCGUAAUGGUAACGCGUCUACCUCUUAAGGAGUAGACUGCCGGUUCGAGUCCCGUACGCGACG [C4G C5G C29A C34U A42U G50C G68C A69G], the yeast fitness was 0.58.
Work on GUUGCGUUGGCGUAAUGGUAACGCGUCUCCCUCCUAAGGAGGAGUCUGCGGGUCGGAGUCACGUACGGAACG [C4G A42G A45U U54C C55G C61A] yielded a yeast fitness of at most 0.5.
For GUUGCGUUGGCGUAAUGGUAACGCGUCUCCCUCCUAAGGAGAAGUCUCGGGGUUCGAGUCCCGUACGGAACG [C4G A45U G48C C49G], the yeast fitness was at most 0.5.
In the case of GUUGUGUUGGCGUAAUGGUAACGCGUCUCCGUCCUAAGGAAACGACUGCGCGUUCGAGUCCCGUACGGAACG [C4G C5U C31G G41A A43C G51C], the yeast fitness is reported as 0.606.
For GUUGUGUUGGCGUAAUGGUAACGCGUCUCCCUCCUAAGGAGAAGACUGAGGGUUCAAGUCCCCUACGGAACG [C4G C5U C49A G56A G63C], the yeast fitness was at most 0.5.
Work on GUUGCGUUGGCGUAAUGGUAGCGCGUCUCCCUCUUAAGGAGAACACUGCGGGUUGGAGUCCCGUACGGAACG [C4G A21G C34U G44C C55G] yielded a yeast fitness of at most 0.5.
Variant GUUGUGUUGGCGUAAUGGUAACGCGUCUCCCUCCUAAGGAGAAGACUGCGGGUUCGAAUCCCGUACGGACCG [C4G C5U G58A A70C] has a yeast fitness of at most 0.5.
GUUGCGUUGGCGUAAUGGUAACGCGUCUCCCUCCUAAGGUGAAGUCUGCGGGUUCGAGUCCCGUACGGAACG [C4G A40U A45U] gave a yeast fitness of 0.546.
For GUUGAGUUGGCGUAAUGGUAACGUGUCUCCCUCCUAAGGAGAAGACUGCGGGUUCGAGUCUCGUAUGGACCG [C4G C5A C24U C61U C66U A70C], the yeast fitness was 0.514.
In the case of GUUGUGUUGGCGUAAUGGUAACGCGUCUCCCUCCUAAGGAGAACACUGCGGGUUCGAGUCCCGUACGGAACG [C4G C5U G44C], the yeast fitness is reported as at most 0.5.
Work on GUUGUGUUGGCGUAAUGGUAACGCGUCUCCCUCCUAAGGAGAAGACUGCGGGUUCGAGUCCCGUACGGAACG [C4G C5U] yielded a yeast fitness of 0.751.
GUUGGGUUGGCGUAAUGGUAACGCGGCUCCCUCCUAAGGAGAAGCCUGCGGGUUCGAGUCUCGUACAGAACG [C4G C5G U26G A45C C61U G67A] showed a yeast fitness of at most 0.5.
GUUGCGUUGGCGUAAUGGUAACGCGUCUCCCUCCUAAGGGGAAGGCUGCGGGUUCGAGUCCCGUACGGAACG [C4G A40G A45G] gave a yeast fitness of at most 0.5.
In the case of GUUGCGUUGGAGUAAUGGCAACCCGUCUCCCUCCUAAGGAGAAGACCGCGGGUUCGAGUCCCGUACGGAUCG [C4G C11A U19C G23C U47C A70U], the yeast fitness is reported as at most 0.5.
In the case of GUUGUGUUGGCGUAAUGGUUACGCGUCUCCCUCCUAAGCGGAAGACUGCGGGUUCGAGUCCCGUACGGAUCG [C4G C5U A20U G39C A40G A70U], the yeast fitness is reported as at most 0.5.
Variant GUUGUGUUGGCGUAAUGGUAACGCGUCUCCCUCCUAAGAAGAACACUGCGGGUUCGAGUCCCGUACGGAACG [C4G C5U G39A G44C] has a yeast fitness of at most 0.5.
GUUGGGUUGGCGUAAUGGUAACGCGUCUACCUCUUAAGGAGUAGACUGCCGGUUCGAGUCCCGUACGGAACG [C4G C5G C29A C34U A42U G50C] gave a yeast fitness of 0.531.
Variant GUUGCGUUGGCGUAAUGGUAGCGCGUCUCCCUCGUAAGGAGAAGACUGCGGGUUCGAGUCCCGUACGGAACG [C4G A21G C34G] has a yeast fitness of at most 0.5.
Work on GUUGCGUUGGCGUAAUGGUAUCGCGUCUCCCUCCUAAGGACAAGACUGCGGGCUCGAGUCCCGUCCGGAACG [C4G A21U G41C U53C A65C] yielded a yeast fitness of 0.535.
GUUGCGUUGGCGUAAUGGUAACGCGUCUCCCUCCUAAGGCGAAGACUGCGGGUUCGAGUCCCGUACGCAACG [C4G A40C G68C] showed a yeast fitness of at most 0.5.
In the case of GUUGCGUUGGAGUAAUGGUAACGCGUCUCGCUCCUAAGGAGAAGACUGCGGGUUCGAGUCCCGUACAGAACG [C4G C11A C30G G67A], the yeast fitness is reported as at most 0.5.
Variant GUUGUGUUGGUGUAAUGGUAACGCGUCUCCCUCCUAAGGAGAAGACUGCGGGUUCGAGUCCCGUACGGAACG [C4G C5U C11U] has a yeast fitness of 0.505.
For GUUGCGUUGGCGUAAUGGUAACGCGUCUCCCUCCUAAGGAGAAGUCUCCGGGUUCGAGUCCCGUACGGAACG [C4G A45U G48C], the yeast fitness was 0.501.
Variant GUUGCGUUGGCGUAAUGGUAGCGCGUAUCCCUCCUAACGAGAAGACUGCGGGUUCGAGUCCCGUACGGAACG [C4G A21G C27A G38C] has a yeast fitness of at most 0.5.
In the case of GUUGUGUUGGCGUAAAGGUAACGCGUCUCCCUCAUAAGGAGAAGACUGCGGGUUCGAGUCCCGUAAGGAACG [C4G C5U U16A C34A C66A], the yeast fitness is reported as at most 0.5.
For GUUGUGUUGGCGUAAUGGUAAGGCGUCUCCCUCCUAAGGAGAAGACUGCGGGUUCGAGUCCCGAACGGAACG [C4G C5U C22G U64A], the yeast fitness was 0.542.
For GUUGUGUUGGCGUAAUGGUAACGCGUCUCCCUCCUAAGGAGAAGACUGAGGGUUCGAGUCCCGUACGGAACG [C4G C5U C49A], the yeast fitness was at most 0.5.
Variant GUUGUGUUGGCGUAAUGGUAACGCGUCUCCCUCCUAAGGGGAAGACUGCGGGUUCGAGUCCCGUACGGAACG [C4G C5U A40G] has a yeast fitness of 0.526.
With GUUGCGUUGGCGUAAUGGUAACGCGUCUCCCUCCUAUGGAGAAGACUGCGGGUUCGACUACCGUACGGAACG [C4G A37U G58C C60A] the yeast fitness was at most 0.5.
In the case of GUUGGGUUGGCGUAAUGGUAACGCGUCUCCCUCCUAAGAAGAAGACUGAGGGUUCGAGUCCCGUACGGAACG [C4G C5G G39A C49A], the yeast fitness is reported as at most 0.5.
GUUGCGUUGGCGUAAUGGUAACGCGUCUCCCUCCUAAGGAGAAGACUGCGGGUUCGUGCCCCGUACAGAACG [C4G A57U U59C G67A] showed a yeast fitness of at most 0.5.
For GUUGCGUUGGCGUAAUGGUAACGCGUCUCCCUCCUAAGGGGAAGACUGCGGGUUCGAGUCCCGUACGGAACG [C4G A40G], the yeast fitness was 0.74.
GUUGCGUUGGCGUAAUGGUAACGCGUCUCCCUCCUAAGGUGAAGACUGCGGGUUCGAGUCCCGUACGGAACG [C4G A40U] gave a yeast fitness of 0.754.
GUUGCGUUGGCGUAAUGGUAGCGCGUCUCCCUCCUAAGGAGAAGUCUGUGGGUUCGAGUCCCGCAUGGAACG [C4G A21G A45U C49U U64C C66U] showed a yeast fitness of at most 0.5.
In the case of GUUGGGUUGGCGUAAUGGUAACGCGUCUCCCUCGUAAGGAGAAGACUGCGGGUUCGGGUCCCGUGUGGAACG [C4G C5G C34G A57G A65G C66U], the yeast fitness is reported as at most 0.5.
Variant GUUGGGUUGGCGUAAUGGUAACGCGUCUUCCUCCUAAGCAGAAGACUGCGGGUUCGAGUCCCGUACGGAACG [C4G C5G C29U G39C] has a yeast fitness of at most 0.5.
GUUGAGUUGGCGUAAUGGUAACGCGUAUCCCUCAUAAGGAGUAGACUGCGGGUUCGAGUCCCGUACGGAACG [C4G C5A C27A C34A A42U] showed a yeast fitness of at most 0.5.
